OPRM1-OPRD1 ag: agonists of human mu-delta opioid receptor heterodimerization; P35372+P41143; cells, OPRM1-OPRD1 heterodimerization, luminescence; activation, % at 9.3 µM; 340,000 compounds, 0.3% hits; AID 504326;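 also: 0% = vehicle-treated cells and 100% = reference agonist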
Target sequence (P35372 whole entry, looked up): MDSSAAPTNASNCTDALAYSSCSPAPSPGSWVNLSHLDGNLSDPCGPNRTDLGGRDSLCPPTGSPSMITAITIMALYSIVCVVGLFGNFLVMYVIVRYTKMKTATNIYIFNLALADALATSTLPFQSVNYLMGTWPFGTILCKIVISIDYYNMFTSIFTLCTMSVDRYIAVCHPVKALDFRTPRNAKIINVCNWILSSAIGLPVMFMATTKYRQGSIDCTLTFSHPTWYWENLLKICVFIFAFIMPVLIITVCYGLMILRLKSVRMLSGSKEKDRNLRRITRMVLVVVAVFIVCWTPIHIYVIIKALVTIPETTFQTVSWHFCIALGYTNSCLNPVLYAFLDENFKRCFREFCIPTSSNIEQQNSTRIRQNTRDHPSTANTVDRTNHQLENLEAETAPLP
Target sequence (P41143 whole entry, looked up): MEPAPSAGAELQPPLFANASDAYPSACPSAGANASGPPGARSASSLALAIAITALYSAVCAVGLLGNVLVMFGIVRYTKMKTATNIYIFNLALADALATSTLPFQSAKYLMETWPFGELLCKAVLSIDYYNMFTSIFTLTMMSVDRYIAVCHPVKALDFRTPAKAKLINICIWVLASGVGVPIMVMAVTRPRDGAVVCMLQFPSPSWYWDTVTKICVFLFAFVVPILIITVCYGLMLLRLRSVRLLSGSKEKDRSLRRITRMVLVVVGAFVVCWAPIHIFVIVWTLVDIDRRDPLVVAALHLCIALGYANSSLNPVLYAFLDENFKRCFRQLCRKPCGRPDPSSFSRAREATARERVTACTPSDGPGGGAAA
HTR5A ag ctr: counter-screen for OPRM1-OPRD1 agonists: human HTR5A agonism; activation, % at 9.3 µM; 340,000 compounds, 0.61% hits; P47898; HTR5A agonist assay, luminescence, cell-based; in the data active = activation mostly above about 9.5%, no sharp cut-off; inactive = mostly below about 7.6%;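 also: 0% = cells with vehicle only and 100% = reference agonist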
OPRM1-OPRD1 inv: inverse agonist of human OPRM1-OPRD1 heterodimerization. P35372+P41143. 340,000 compounds, 0.21% hits. AID 504357. inhibition, % at 9.3 µM. cell-based MOR-DOR heterodimer luminescence, inverse agonism; in the data active = inhibition above about 22%, passing the limit was not always enough;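 also: 0% = cells with DMSO and 100% = wells without cells with DMSO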
HTR5A inv ctr: HTR5A inverse agonism, opioid heterodimer counter-screen; 340,000 compounds, 0.083% hits; inhibition, % at 9.3 µM; AID 504634; P47898; HTR5A cell line, luminescence; in the data active = inhibition mostly above about 23%, no sharp cut-off; inactive = mostly below about 18%;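 also: 0% = cells with DMSO and 100% = no-cell wells with DMSO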
DAGLB inh: blocks human DAGLB lipase activity. inhibition, % at 5.17 µM. HEK293T DAGLB membrane lysate, EnzChek fluorogenic substrate. Q8NCG7. 340,000 compounds, 0.059% hits; in the data active = inhibition above about 34%;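 also: 0% = enzyme with vehicle and 100% = wells lacking enzyme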
Arr AP2 block: human beta-arrestin and AP2 interaction inhibition. 340,000 compounds, 0.31% hits. FITC-arrestin peptide / GST-AP2 beads, flow cytometry; AP2 beta2 appendage carries R879A mutation. inhibition, % at 10 µM. AID 504490;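 active = inhibition above a set limit, near 3 SD of compounds lacking own fluorescence, cut at about 54% in these data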;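 also: plate controls were DMSO wells for no effect and 5 µM unlabelled arrestin peptide for full effect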
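Material – GST-tagged AP2 beta2-adaptin appendage (R879A) on 4 µm glutathione beads · Probe or stimulus – fluorescein-tagged arrestin peptide at 50 nM final · Timing – 12 min plus 1 h, RT · Detection – bead flow cytometry, FITC channel · Read-out basis – inhibition as reduced fluorescein signal on beads, percent · Medium – PBS plus Tween 20 (0.05%) and BSA (0.1%)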
OPRM1-D1 ag cf: OPRM1-OPRD1 heterodimer agonism, confirmation | cells, MOR-DOR heterodimerization, luminescence complementation | 830 compounds, 45% hits | activation, % at 9.3 µM | shares compounds with OPRM1-OPRD1 ag;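 also: 0% = vehicle-treated cells and 100% = reference agonist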
HTR5A ag ctr2: counter-screen for OPRM1-OPRD1 agonists: human HTR5A agonism; HTR5A agonist counterscreen, cell luminescence; AID 504905; activation, % at 9.3 µM; 830 compounds, 8% hits; shares compounds with OPRM1-OPRD1 ag; in the data active = activation above about 17%;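 also: 0% = vehicle-treated cells and 100% = reference agonist response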
* marks the source's active call; other numbers are inactive results; i = inactive; · = no result shown. Only some compounds are listed: those with a hit (about 1.4% of all), similar ones and a draw of the others. Rule as the data show it, unless noted: active = activation above about 18%; inactive = the rest.

SMILES | OPRM1-OPRD1 ag | HTR5A ag ctr | OPRM1-OPRD1 inv | HTR5A inv ctr | DAGLB inh | Arr AP2 block | OPRM1-D1 ag cf | HTR5A ag ctr2
CN(C)C(CNC(C(=O)Nc1ccc(F)cc1)c1ccccc1)c1ccccc1 (stereo unspecified) | 230.0* | 2.6 | i | -7.7 | 1.2 | 21.8 | -0.2 | 2.7
CC(=O)C1=C(c2ccc(Br)cc2)C(=O)c2ccccc2C1=O | 33.5* | 11.1 | -177.5 | -28.1 | -1.6 | 8.9 | 25.9* | 11.3
Cc1nn(Cc2ccccc2Cl)c(Cl)c1/C=C/C(=O)OCC(=O)NC(N)=O | -1.9 | -1.7 | 8.3 | 8.2 | -0.7 | -1.2 | · | ·
O=S1(=O)N=C(N(CCO)/N=C/c2ccncc2)c2ccccc21 | -1.6 | 1.2 | 8.1 | -3.2 | 0.9 | -11.2 | · | ·
CC(=O)Nc1ccc(NC(=O)C(=O)NCC(c2ccco2)N2CCc3ccccc3C2)cc1 (stereo unspecified) | 20.7* | 8.0 | -134.5 | -13.6 | 3.1 | -16.7 | 22.5* | 8.0
O=C(CCCn1c(=O)[nH]c2ccsc2c1=O)Nc1ccc(F)cc1 | -2.0 | 1.1 | 10.3 | 10.2 | 0.1 | -1.3 | · | ·
O=C(CNS(=O)(=O)c1ccccc1)N1CCCC1 | -2.9 | 0.9 | 15.0 | 1.9 | -0.4 | 11.7 | · | ·
CC1(C)C2(C#N)C(=O)NC(=O)C12C#N (stereo unspecified) | -2.6 | -1.3 | 13.1 | 4.9 | 0.5 | 9.3 | · | ·
O=C(COc1ccc(/C=N/NC(=O)c2cc3ccccc3o2)cc1Cl)Nc1ccccc1 | 41.1* | 8.5 | -237.1 | -26.5 | 3.0 | -0.7 | 2.7 | -4.0
COc1ccc(CN2CCN(CC(O)Cn3c4ccccc4c4ccccc43)CC2)cc1 (stereo unspecified) | 20.7* | -2.2 | -105.5 | 5.8 | -0.6 | -4.0 | 24.2* | -1.9
O=C(CCl)N(CCCNC(=O)C(F)(F)F)c1ccc([N+](=O)[O-])cc1 | 18.4* | -0.8 | -94.0 | -8.5 | 2.6 | 1.0 | 27.5* | 29.0*
N#C/C(=C(/O)C(Cl)(Cl)Cl)c1nc2ccccc2[nH]1 | 21.2* | -0.2 | -108.0 | 0.7 | 4.5 | 21.2 | 10.2 | 6.0
OC(CNCC(c1ccc(Cl)cc1Cl)c1c[nH]c2ccccc12)c1ccccc1 (stereo unspecified) | 55.4* | 15.1* | -271.1 | -41.7 | -12.7 | -0.5 | -0.3 | 1.0
Cc1cccc(OCCC(=O)NCC(c2ccccc2)N(C)C)c1 (stereo unspecified) | 28.4* | 3.3 | -143.6 | 17.1 | -0.1 | 0.2 | 49.3* | 1.9
Cc1ccc(-c2nnc3n2CCCCC3)cc1 | -1.9 | 5.2 | 8.6 | 5.1 | 1.4 | 3.6 | · | ·
Cc1ccccc1NC(=S)NCC(c1cccnc1)N(C)C (stereo unspecified) | 215.6* | -0.1 | i | 0.2 | 0.3 | 2.6 | 211.5* | 0.9
Cc1ccc(NC(=O)NCC(c2ccccc2)N(C)C)cc1 (stereo unspecified) | 352.9* | -2.3 | i | 8.2 | -3.1 | 36.1 | 23.2* | 16.7*
O=C(OCc1ccccc1)N1CCC2CC1c1cc(/C=C/CCCSc3ncccn3)ccc12 (stereo unspecified) | · | · | · | · | -17.5 | · | · | ·
CCCn1c(=O)c(C(=O)NNC(=O)c2ccccc2Cl)c(O)c2ccccc21 | -1.4 | -6.6 | 7.9 | 16.0 | 14.1 | -35.1 | · | ·
CN(C)C(CNC(=O)CCc1nc2ccccc2s1)c1ccccc1 (stereo unspecified) | 33.1* | 4.5 | -266.8 | -13.5 | 3.4 | 10.7 | 0.4 | 0.3
C[C@H](CO)N1C[C@H](C)[C@@H](CN(C)C(=O)Nc2cccc(F)c2)Oc2ncc(Br)cc2C1=O | · | · | · | · | 0.1 | · | · | ·
COc1cc2nc(Nc3cccc(F)c3)nc(N)c2cc1OC | 27.3* | 2.7 | -127.6 | -9.8 | -1.5 | 31.0 | -2.7 | -7.3
CSc1ncccc1C(=O)N1CCCC(N2CCN(c3ccccc3C)CC2)C1 (stereo unspecified) | · | · | · | · | -1.8 | · | · | ·
COc1ccc(CNC(=S)Nc2ccc(S(N)(=O)=O)cc2)cc1 | -0.5 | 6.6 | 2.3 | -9.6 | 1.5 | -0.5 | · | ·
O=C(NCCCN1CCCC1=O)C(=O)NCC1OCCCN1S(=O)(=O)c1ccccc1 (stereo unspecified) | · | · | · | · | -2.4 | · | · | ·
SMILES | OPRM1-OPRD1 ag | HTR5A ag ctr | OPRM1-OPRD1 inv | HTR5A inv ctr | DAGLB inh | Arr AP2 block | OPRM1-D1 ag cf | HTR5A ag ctr2
COc1ccccc1CN1CCN(C(CC(C)C)c2nnnn2Cc2cccs2)CC1 (stereo unspecified) | 45.6* | 8.0 | -267.7 | -37.9 | -1.1 | 3.7 | 62.9* | 2.1
CCOC(=O)C1(CCOc2ccccc2)CCN(Cc2cnc(SC)nc2)CC1 | 31.7* | 4.0 | -155.3 | 20.5 | -3.6 | -3.8 | 1.8 | -2.1
COc1ccc(-c2cc3nc(C)cc(N4CCN(C(=O)c5cccnc5)CC4)n3n2)cc1 | · | · | · | · | 1.1 | · | · | ·
CCCCSCc1nc2nc(Cl)c(Cl)nc2[nH]1 | · | · | · | · | -2.0 | · | · | ·
Cn1c(-c2c(N)n(CCc3ccccc3)c3nc4ccccc4nc23)nc2ccccc21 | 250.3* | 4.4 | i | -14.3 | -4.5 | -2.2 | 235.0* | 6.0
Cc1ccc(N2CC(C(=O)N3CCN(c4ccccn4)CC3)CC2=O)cc1 (stereo unspecified) | -2.5 | 2.0 | 13.2 | -7.1 | 1.0 | 21.1 | · | ·
Cc1cccc(NC(=S)NCC(c2cccnc2)N(C)C)c1C (stereo unspecified) | 415.6* | -3.8 | i | 9.9 | 1.7 | 1.8 | 411.9* | 3.6
CCc1ccc(NC(=O)Nc2ccc3c(c2)N(C)C(=O)CS3)cc1 | 96.3* | 3.6 | -487.7 | -10.9 | -3.3 | 1.6 | 55.0* | 4.7
COc1ccc(Oc2c(OC)cc(NCc3ccc(CN)cc3)c3ncccc23)cc1 | · | · | · | · | 1.9 | · | · | ·
COc1ccc(C(CNC(=O)CCOc2ccccc2)N(C)C)cc1 (stereo unspecified) | 31.7* | -4.5 | -159.8 | 6.8 | 3.8 | 15.7 | 360.9* | 3.1
COc1ccc(C(C(=O)NC2CCCCC2)N(C(=O)Cc2c[nH]c3ccccc23)c2ccc(NC(C)=O)cc2)cc1OC (stereo unspecified) | 26.3* | 2.8 | -114.5 | -7.7 | 3.3 | 32.5 | 83.1* | -1.9
CN(C(=O)c1cccc(NC(=O)Cc2ccc(NC(=O)C3CCN(C(=O)C4CCCC4)CC3)cc2)c1)C1CCCC1 | -1.1 | 0.1 | 4.9 | -0.4 | -1.7 | 15.2 | · | ·
Cc1cccc(N(CC(=O)NCc2ccco2)S(=O)(=O)c2ccccc2)c1 | · | · | · | · | -0.6 | · | · | ·
CCN(CC(=O)Nc1c(F)cccc1F)C(=O)CCCSc1nc2ccccc2[nH]1 | · | · | · | · | 3.0 | · | · | ·
CN1CCc2c(sc3c2c(=O)n(-c2ccc(Cl)cc2)c2nncn32)C1 | -0.1 | -2.3 | 0.7 | -1.8 | 3.5 | 7.3 | · | ·
c1ccc(-c2ccc3ccccc3n2)cc1 | -0.9 | 0.5 | 5.0 | -6.1 | -6.3 | 2.3 | · | ·

Screening data deposited in PubChem by several laboratories.
